In experiment [1] the test system is SK-BR-3. Nature of the experiment: Growth inhibition of human SKBR3 cells after 48 hrs by MTT assay. The class given is functional, cell-based. Particulars: SK-BR-3, 48 h. In outline: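 Cells were seeded for 24 h, then exposed to a range of compound concentrations (DMSO ≤0.1% final) for 48 h. MTT (0.5 mg/mL) was added for 2 h, formazan was dissolved in DMSO and A570 read. Six replicates; IC50 from nonlinear regression.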

For experiment [2], the species on record is Bos taurus. The experiment in a line: Inhibition of bovine brain tubulin polymerization after 20 mins by spectrophotometric analysis.
The target in experiment [3] is T1, Tubulin (Homo sapiens) (UniProt P68371+Q9H4B7+P0DPH7+P68366+Q13509+Q71U36+P04350+Q3ZCM7+P07437+P68363+Q9BQE3+Q6PEY2+Q13885+Q9BVA1+Q9BUF5). Nature of the experiment: Inhibition of tubulin polymerization in human SKBR3 cells assessed as microtubule disorganization at 0.5 to 1 uM after 24 hrs by fluorescence microscopic analysis. The experiment is classed as cell-based. Particulars: SK-BR-3. In outline:
(§1)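 SKBR-3 cells in chamber slides were grown to 70% confluence, then treated with 0.5 or 1 μM compound for 12 and 24 h; untreated cells and 0.05 μM nocodazole served as controls. Cells were fixed in 4% paraformaldehyde, permeabilized with 0.2% Triton X-100 and blocked with 2% goat serum. They were stained with biotinylated anti-tubulin (1:200, overnight 4 °C) plus Alexa Fluor 488 streptavidin and imaged by fluorescence microscopy.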

In experiment [4] the target is T1, Tubulin (Homo sapiens). The experiment in a line: Inhibition of tubulin polymerization in human SKBR3 cells assessed as decrease in microtubule density at 0.5 to 1 uM after 24 hrs by fluorescence microscopic analysis. The class given is cell-based. Particulars: SK-BR-3. The procedure, abridged:
as §1

Experiment [5] has as its target T1, Tubulin (Homo sapiens). Nature of the experiment: Inhibition of tubulin polymerization in human SKBR3 cells assessed as decrease in microtubule density at 0.5 to 1 uM after 12 hrs by fluorescence microscopic analysis. The following applies: SK-BR-3. The class given is cell-based. In outline:
as §1

The target in experiment [6] is T1, Tubulin (Homo sapiens). Nature of the experiment: Inhibition of tubulin polymerization in human SKBR3 cells assessed as microtubule disorganization at 0.5 to 1 uM after 12 hrs by fluorescence microscopic analysis. The experiment is classed as cell-based. Particulars: SK-BR-3. In outline: as §1
Experiment [7] has as its target Heat shock protein beta-1 (Homo sapiens) (UniProt P04792). The experiment in a line: Induction of Hsp27 phosphorylation in human SKBR3 cells at 50 to 100 nM after 24 hrs by SDS-PAGE analysis. The class given is cell-based. Particulars: SK-BR-3. In outline:
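SKBR-3 cells were treated for 24 h with 50 and 100 nM nocodazole, with compound or KRIBB3 run alongside. Lysates (50 μg protein) were separated on 12% SDS-PAGE and transferred to PVDF. Membranes were blocked 1 h and probed for pSer78 Hsp27, with total Hsp27 and actin as loading controls, then detected by HRP secondary and ECL.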

For experiment [8] the target is unchanged. The experiment in a line: Binding affinity to pure Hsp27 in human SKBR3 cell lysate at 2 uM after 1 hr by Western blot analysis. Particulars: SK-BR-3.
Experiment [9] shares this target. The experiment in a line: Inhibition of Hsp27 phosphorylation in human SKBR3 cells at 0.5 to 1 uM after 24 hrs by Western blot analysis. Particulars: SK-BR-3.
Experiment [10] shares this target. The experiment in a line: Binding affinity to pure Hsp27 in human SKBR3 cell lysate at 25 to 50 uM after 1 hr by Western blot analysis. Particulars: SK-BR-3. The experiment is classed as cell-free. In outline: (§2)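 Pure proteins, 10 μM bovine brain tubulin or recombinant Hsp27, were tested in separate experiments. Each was incubated with 2 μM biotinylated probe for 1 h at room temperature, then with neutravidin resin for 30 min. After five washes with binding buffer, bound protein was eluted twice with buffer containing compound at 25 and 50 μM. Eluates and resin were denatured, run on SDS-PAGE, transferred to PVDF and probed with α-/β-tubulin or Hsp27 antibodies.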

For experiment [11], the system named is SK-BR-3. The experiment in a line: Binding affinity to alpha-tubulin in human SKBR3 cell lysate at 25 uM after 30 mins by mass spectrometric analysis. The class given is cell-free. In outline:
(§3)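 SKBR-3 cells (1.0 × 10^7) were lysed in NP-40 buffer with protease inhibitors and sonicated. Lysate was incubated with biotinylated probe (25 μM final) for 1 h at room temperature, then with neutravidin resin for 30 min. After five binding-buffer washes, bound proteins were eluted with buffer containing compound at 25 and 50 μM. Resin was boiled in SDS buffer. Samples were run on SDS-PAGE and silver-stained; bands were trypsin-digested in-gel and analysed by LC-QTOF/MS.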

The species named for experiment [12] is Bos taurus. Nature of the experiment: Binding affinity to bovine brain tubulin at 2 uM after 1 hr by SDS-PAGE analysis in preincubated with 10 uM colchicine. In outline: (§4)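 Bovine brain tubulin (10 μM) was preincubated with 10 μM colchicine or paclitaxel for 1 h at room temperature. It was then incubated with 2 μM biotinylated probe in binding buffer for 1 h at room temperature and loaded onto a neutravidin resin column for 30 min. The resin was washed five times with binding buffer, then twice with buffer containing compound (25, 50 μM). Eluates and resin were analysed by SDS-PAGE and Western blot with tubulin antibody.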

Experiment [13] has as its system SK-BR-3. The experiment in a line: Binding affinity to beta-tubulin in human SKBR3 cell lysate at 25 uM after 30 mins by mass spectrometric analysis. The class given is cell-free. The procedure, abridged: as §3
Experiment [14] is filed under the species Bos taurus. Nature of the experiment: Binding affinity to bovine brain tubulin at 2 uM after 1 hr by SDS-PAGE analysis in preincubated with 10 uM paclitaxel. In outline: as §4
The test system of experiment [15] is SK-BR-3. The experiment in a line: Binding affinity to pure beta-tubulin in human SKBR3 cell lysate at 25 to 50 uM after 1 hr by Western blot analysis. The class given is cell-free. In outline:
as §2

The target of experiment [16] is Heat shock protein beta-1 (Homo sapiens) (UniProt P04792). The experiment in a line: Binding affinity to Hsp27 in human SKBR3 cell lysate at 25 uM after 30 mins by mass spectrometric analysis. The class given is cell-free. The following applies: SK-BR-3. The procedure, abridged: as §3
In experiment [17] the test system is SK-BR-3. The experiment in a line: Binding affinity to pure alpha-tubulin in human SKBR3 cell lysate at 25 to 50 uM after 1 hr by Western blot analysis. The class given is cell-free. The procedure, abridged:
as §2

The structures appear in SMILES notation. The source made the active and inactive calls. No cut-off for these calls is given here.

Chain of Heat shock protein beta-1 (Homo sapiens) (P04792 whole entry): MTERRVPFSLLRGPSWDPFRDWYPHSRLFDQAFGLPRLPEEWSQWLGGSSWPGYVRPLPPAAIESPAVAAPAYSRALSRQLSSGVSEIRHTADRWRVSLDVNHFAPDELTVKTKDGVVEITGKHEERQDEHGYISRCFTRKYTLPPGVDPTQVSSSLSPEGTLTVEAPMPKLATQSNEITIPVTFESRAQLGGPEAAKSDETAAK

With `CN(c1ccc(NC(=O)c2ccc3c(c2)OCO3)cc1OCc1ccccc1)S(C)(=O)=O`, in [1], it took 62.9 µM to reach half-maximal inhibition (IC50).

For `Cc1ccc(C)c(COc2cc(NC(=O)c3ccc4c(c3)OCO4)ccc2N(C)S(C)(=O)=O)c1`, the inhibition entry in experiment [2] was “Dose-dependent effect”. The inhibition entry in experiment [3], in [4], in experiment [5] and in [6] was “Active” in each case.

For the molecule `COC(=O)Nc1nc2cc(C(=O)c3cccs3)ccc2[nH]1`, in experiment [7], the result was Active.

In turn, `Cc1ccc(C)c(COc2cc(NC(=O)Cc3ccccc3)ccc2N(C)S(C)(=O)=O)c1` gave an IC50 in experiment [1] of 121 µM.

In the case of `CCc1cc(-c2oncc2-c2ccc(OC)cc2)c(O)cc1OC`, the outcome in [8] was Active. Also, the inhibition entry in experiment [9] is “Active”.

Take `Cc1ccc(C)c(COc2cc(NC(=O)c3ccc4c(c3)OCO4)ccc2N(CCCCCCNC(=O)CCCC[C@H]2SC[C@H]3NC(=O)N[C@H]32)S(C)(=O)=O)c1`: the result in [10], in [11], in [13], in [14], in experiment [15] and in [16] was Active. The result in experiment [17] was Active. In [12], the outcome was inactive. In addition, in experiment [1], the IC50 amounted to 2 µM.

(Values after ChEMBL document CHEMBL2057143, “Identification of a class of novel tubulin inhibitors” (J Med Chem, 2012).)
